This is an account of results in article PMC11261800 (Heliyon, 2024).

The test system of this assay is HFF-1 cells. Kind of assay: SA-β-gal activity in D-gal-induced premature aging of HFF-1 cells. The format is cell-based, human. The settings on record: 500 μg/mL. The method, boiled down: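 HFF-1 fibroblasts were seeded at 2 × 10^4 cells/well and cultured for 24 h. Growth medium was replaced for 72 h with test sample solution containing D-gal at 20 mg/mL final. SA-β-gal activity was detected by X-gal staining, and blue positive cells were viewed by microscopy and counted against the D-gal-injured and blank control groups.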

As for `N[C@@H](CCC(=O)N[C@@H](CS)C(=O)NCC(=O)O)C(=O)O` [GSH], the “decrease of SA-β-gal positive staining rate compared with the D-gal group” value is recorded as 50.61%.
